Data published in ChEMBL document CHEMBL3124924, “Bifunctional ethyl 2-amino-4-methylthiazole-5-carboxylate derivatives: synthesis and in vitro biological evaluation as antimicrobial and anticancer agents” (2014).
Values after ≈ are worked out from the molar mass of the structure shown. Active and inactive are the calls of the source. No cut-off for these calls is given here.

What was measured:
Candida albicans [1] = assay: Antifungal activity against Candida albicans ATCC 10231 assessed as growth inhibition at 1 mg/mL after 48 hrs by agar-cup diffusion method; type: functional; conditions: ATCC 10231, 48 h, read-out: DIZ
In short: (§1)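 Agar-cup diffusion: 1 mL of 6 h broth culture seeded per 100 mL molten sterile agar at 45 °C and poured into plates. 8 mm cups cut, each filled with 0.1 mL of 1 mg/mL test solution. Incubated 37 °C for 24 h, 48 h for C. albicans. DMSO control per organism. Inhibition zone diameter in mm, mean of three measurements.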

Escherichia coli [2] = assay: Antibacterial activity against Escherichia coli ATCC 25922 assessed as growth inhibition at 1 mg/mL after 24 hrs by agar-cup diffusion method; type: functional; conditions: ATCC 25922, 24 h, read-out: DIZ; in short: as §1
Bacillus spizizenii [3] = assay: Antibacterial activity against Bacillus subtilis ATCC 6633 assessed as growth inhibition at 1 mg/mL after 24 hrs by agar-cup diffusion method; type: functional; conditions: ATCC 6633, 24 h, read-out: DIZ; in short: as §1
Aspergillus niger = assay: Antifungal activity against Aspergillus niger assessed as growth inhibition at 1 mg/mL after 24 hrs by agar-cup diffusion method; type: functional, organism-based; in short: as §1
Escherichia coli [4] = assay: Bactericidal activity against Escherichia coli ATCC 25922 after 18 hrs; type: functional; conditions: ATCC 25922, 18 h
In short: (§2)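 Continuation of the broth-dilution MIC test. A loopful from each tube without visible growth spread on a quarter of a Mueller-Hinton agar plate and incubated 18 h. Lowest concentration giving no growth on subculture taken as the MBC.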

Escherichia coli [5] = assay: Antibacterial activity against Escherichia coli ATCC 25922 assessed as growth inhibition after 48 hrs by two-fold serial dilution assay; type: functional
In short: (§3)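 Twofold serial broth dilution run on compounds giving inhibition zones of 13 mm or more. Organisms pre-grown in suitable broth at 37 °C, 24 h for bacteria and 48 h for fungi. Dilution series 200, 100, 50, 25, 12.5, 6.25. Each 5 mL tube inoculated with 0.1 mL and incubated 37 °C for 48 h. Tubes scored for presence or absence of growth.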

Bacillus spizizenii [6] = assay: Bactericidal activity against Bacillus subtilis ATCC 6633 after 18 hrs; type: functional; conditions: ATCC 6633, 18 h; in short: as §2
Bacillus spizizenii [7] = assay: Antibacterial activity against Bacillus subtilis ATCC 6633 assessed as growth inhibition after 48 hrs by two-fold serial dilution assay; type: functional; in short: as §3
Staphylococcus aureus [8] = assay: Bactericidal activity against Staphylococcus aureus ATCC 6538 after 18 hrs; type: functional; conditions: ATCC 6538, 18 h; in short: as §2
Staphylococcus aureus [9] = assay: Antibacterial activity against Staphylococcus aureus ATCC 6538 assessed as growth inhibition after 48 hrs by two-fold serial dilution assay; type: functional; in short: as §3
Staphylococcus aureus [10] = assay: Antibacterial activity against Staphylococcus aureus ATCC 6538 assessed as growth inhibition at 1 mg/mL after 24 hrs by agar-cup diffusion method; type: functional; conditions: ATCC 6538, 24 h, read-out: DIZ; in short: as §1
Pseudomonas aeruginosa [11] = assay: Antibacterial activity against Pseudomonas aeruginosa ATCC 27853 assessed as growth inhibition at 1 mg/mL after 24 hrs by agar-cup diffusion method; type: functional; conditions: ATCC 27853, 24 h, read-out: DIZ; in short: as §1
Candida albicans [12] = assay: Antifungal activity against Candida albicans ATCC 10231 assessed as growth inhibition after 48 hrs by two-fold serial dilution assay; type: functional; conditions: ATCC 10231, 48 h; in short: as §3
Pseudomonas aeruginosa [13] = assay: Antibacterial activity against Pseudomonas aeruginosa ATCC 27853 assessed as growth inhibition after 48 hrs by two-fold serial dilution assay; type: functional; in short: as §3
Pseudomonas aeruginosa [14] = assay: Bactericidal activity against Pseudomonas aeruginosa ATCC 27853 after 18 hrs; type: functional; conditions: ATCC 27853, 18 h; in short: as §2

Row | Compound | zone of inhibition at 1000 µg/mL (Candida albicans [1]) | zone of inhibition at 1000 µg/mL (Escherichia coli [2]) | zone of inhibition at 1000 µg/mL (Bacillus spizizenii [3]) | growth inhibition (GI) (Aspergillus niger) | MBC (Escherichia coli [4]) | MIC (Escherichia coli [5]; ATCC 25922, 48 h) | MBC (Bacillus spizizenii [6]) | MIC (Bacillus spizizenii [7]; ATCC 6633, 48 h) | MBC (Staphylococcus aureus [8]) | MIC (Staphylococcus aureus [9]; ATCC 6538, 48 h) | zone of inhibition at 1000 µg/mL (Staphylococcus aureus [10]) | zone of inhibition at 1000 µg/mL (Pseudomonas aeruginosa [11]) | MIC (Candida albicans [12]) | MIC (Pseudomonas aeruginosa [13]) | MIC (Escherichia coli [5]) | MIC (Bacillus spizizenii [7]) | MIC (Staphylococcus aureus [9]) | MBC (Pseudomonas aeruginosa [14]) | MIC (Pseudomonas aeruginosa [13]; ATCC 27853, 48 h)
1 | Cc1nc(NC(=S)Nc2ccccc2)sc1C(=O)NN | > 13 mm | > 13 mm | > 13 mm | inactive | 100 µg/mL (≈ 325 µM) | 100 µg/mL (≈ 325 µM) | 200 µg/mL (≈ 651 µM) | 100 µg/mL (≈ 325 µM) | 100 µg/mL (≈ 325 µM) | 50 µg/mL (≈ 163 µM) | > 13 mm | > 13 mm |  |  |  |  |  |  | 
2 | CCOC(=O)c1sc(/N=C/c2ccco2)nc1C | > 13 mm | > 13 mm | > 13 mm | inactive | 50 µg/mL (≈ 189 µM) | 25 µg/mL (≈ 94.6 µM) | 200 µg/mL (≈ 757 µM) | 100 µg/mL (≈ 378 µM) | 100 µg/mL (≈ 378 µM) | 50 µg/mL (≈ 189 µM) | > 13 mm | > 13 mm |  |  |  |  |  |  | 
3 | Clc1ccccc1C(c1ccccc1)(c1ccccc1)n1ccnc1 [CLOTRIMAZOLE] |  |  |  |  |  |  |  |  |  |  |  |  | 6.25 µg/mL (≈ 18.1 µM) |  |  |  |  |  | 
4 | CCOC(=O)c1sc(NC(=S)NC2CCCCC2)nc1C | > 13 mm | > 13 mm | > 13 mm | inactive | 100 µg/mL (≈ 305 µM) | 50 µg/mL (≈ 153 µM) | 200 µg/mL (≈ 611 µM) | 100 µg/mL (≈ 305 µM) | 100 µg/mL (≈ 305 µM) | 50 µg/mL (≈ 153 µM) | > 13 mm | > 13 mm |  |  |  |  |  |  | 
5 | GENTAMICIN |  |  |  |  |  |  |  |  |  |  |  |  |  | 12.5 µg/mL | 3.12 µg/mL | 12.5 µg/mL | 3.12 µg/mL |  | 
6 | CCOC(=O)c1sc(NC=O)nc1C | > 13 mm | > 13 mm | > 13 mm | inactive |  |  | 200 µg/mL (≈ 934 µM) | 100 µg/mL (≈ 467 µM) | 200 µg/mL (≈ 934 µM) | 100 µg/mL (≈ 467 µM) | > 13 mm | > 13 mm |  |  |  |  |  |  | 
7 | CCOC(=O)c1sc(NC(=S)Nc2ccc(C)cc2)nc1C | > 13 mm | > 13 mm | > 13 mm | inactive | 100 µg/mL (≈ 298 µM) | 50 µg/mL (≈ 149 µM) | 100 µg/mL (≈ 298 µM) | 100 µg/mL (≈ 298 µM) | 50 µg/mL (≈ 149 µM) | 50 µg/mL (≈ 149 µM) | > 13 mm | > 13 mm |  |  |  |  |  | 200 µg/mL (≈ 596 µM) | 100 µg/mL (≈ 298 µM)
8 | Cc1nc(NC(=S)NC2CCCCC2)sc1C(=O)NN | > 13 mm | > 13 mm | > 13 mm | inactive | 100 µg/mL (≈ 319 µM) | 50 µg/mL (≈ 160 µM) | 100 µg/mL (≈ 319 µM) | 100 µg/mL (≈ 319 µM) | 100 µg/mL (≈ 319 µM) | 100 µg/mL (≈ 319 µM) | > 13 mm | > 13 mm |  |  |  |  |  | 200 µg/mL (≈ 638 µM) | 100 µg/mL (≈ 319 µM)
9 | CCOC(=O)c1sc(/N=C/c2cccs2)nc1C | > 13 mm | > 13 mm | > 13 mm | inactive | 100 µg/mL (≈ 357 µM) | 50 µg/mL (≈ 178 µM) | 200 µg/mL (≈ 713 µM) | 100 µg/mL (≈ 357 µM) | 200 µg/mL (≈ 713 µM) | 100 µg/mL (≈ 357 µM) | > 13 mm | > 13 mm |  |  |  |  |  |  | 
10 | CC1(C)S[C@@H]2[C@H](NC(=O)[C@H](N)c3ccccc3)C(=O)N2[C@H]1C(=O)O.O.O.O [AMPICILLIN TRIHYDRATE] |  |  |  |  |  | 6.25 µg/mL |  | 12.5 µg/mL |  | 6.25 µg/mL |  |  |  |  |  |  |  |  | 12.5 µg/mL
11 | C[C@@H]1[C@H](O)[C@@H](C)/C=C/C=C/C=C/C=C/C=C/C=C/C=C/[C@H](O[C@@H]2O[C@H](C)[C@@H](O)[C@H](N)[C@@H]2O)C[C@@H]2O[C@](O)(C[C@@H](O)C[C@@H](O)[C@H](O)CC[C@@H](O)C[C@@H](O)CC(=O)O[C@H]1C)C[C@H](O)[C@H]2C(=O)O [AMPHOTERICIN B] |  |  |  |  |  |  |  |  |  |  |  |  | 1.56 µg/mL (≈ 1.69 µM) |  |  |  |  |  | 
